Tests used:
[1] = test system: Mycobacterium tuberculosis; assay: Antimicrobial activity against multidrug-resistant Mycobacterium tuberculosis LAM-1 at 5 uM by Bactec 460 TB method relative to control; format: functional; settings: read-out: GI
Procedure, shortened: (§1)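 MDR clinical isolate LAM-1 was precultured in a BACTEC vial to growth index 300, then inoculated into a fresh vial with compound (dilutions made at 40-fold final in 7H9-10% OADC). 14CO2 release from 14C-palmitic acid was read daily.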

[2] = test system: Mycobacterium tuberculosis; assay: Antimicrobial activity against multidrug-resistant Mycobacterium tuberculosis LAM-1 at 1 uM by Bactec 460 TB method relative to control; format: functional; settings: read-out: GI; procedure, shortened: as §1

Row | SMILES | inhibition of growth at 5 µM [1] | inhibition of growth at 1 µM [2]
1 | COc1ccc(-c2cc3c4c(nccc4n2)-c2ccccc2C3=O)cc1 | 99% | 90%
2 | COc1ccc(-c2cc3c(c(/C=C/N(C)C)n2)C(=O)c2ccccc2C3=O)cc1 | 99% | 90%
3 | COc1ccc(-c2cc(O)c3c(c2)C(=O)c2ccccc2C3=O)cc1 | 99% | 90%
